Laboratory results: publication PMC2765218 (Nature biotechnology, 2009)

System: mutant HTT
Format: cell-based, human
Settings: GM04281 cells
Summary of the method: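 GM04281 fibroblasts (heterozygous for mutant HTT) were grown in MEM with 10% heat-inactivated FBS and plated 2 days before treatment. PNA-peptide conjugate stocks were heated 65 °C for 5 min, then added in OptiMEM; medium was replaced after 24 h and cells were harvested about 4 days later. BCA-normalised lysates ran on 5% Tris-acetate SDS-PAGE (ice bath) to separate wild-type and mutant HTT. Anti-HTT immunoblot with β-actin loading control; densitometry gave % inhibition versus control from triplicate experiments. Dose-response fit: y=100(1−x^m/(n^m+x^m)).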

selectivity (wild-type IC50/mutant IC50), HTT: 5 fold
Substance: K-GGCGGCTGTTGCTGCTGCT-K8 [3J/HTT]
